Rows were chosen to be rich in hits. Some 1.5% of all compounds tested hit in one or more screens of this group.
H9c2 TAG inh = inhibitors of triacylglycerol accumulation. 230,000 tested, 0.66% active. inhibition, % at 12.5 µM. H9c2 cells, Nile Red lipid (TAG) fluorescence; cells loaded with 200 µM oleic acid;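 active = pattern-corrected inhibition of lipid staining of at least 50% with the nuclear-stain viability signal not falling by more than 50%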;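 note: 0% = DMSO wells and 100% = triacsin C control wells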
Hep lipid drop = hepatic lipid droplet formation modulation. inhibition, % at 6.5 µM. 240,000 tested, 0.4% active. AML12 mouse hepatocytes, oleate lipid droplets, BODIPY imaging;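 active = lipid droplet intensity inhibited by at least 50%, with more than 500 cells counted; inconclusive = wells with under 300 cells, treated as cytotoxic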
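Material – mouse AML12 hepatocyte cell line, fixed after treatment · Compound dosing – one dose, 6.5 µM compound · Times – compound with oleate, overnight · Measured by – Image-based BODIPY and DAPI two-channel analysis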
STAT1 blocker = inhibitors of IFN-gamma induced STAT1 signaling; 200,000 tested, 0.35% active; AID 920; NIH 3T3 STAT1-luciferase reporter, luminescence; inhibition, % at 5.5 µM;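 active = inhibition above a set limit, the mean inhibition across all tested compounds plus 3 SD, cut at about 34% in these data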;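 note: 0% = IFN-gamma with DMSO and 100% = IFN-gamma with 300 µM nifuroxazide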
Platelet DG rel = modulates dense granule release in human platelets. inhibition, %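 (compounds screened at 7.5 µM in platelet-rich plasma)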. 300,000 tested, 0.22% active. AID 1663. human platelet-rich plasma, SFLLRN dense granule ATP release, luminescence;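 active = mean replicate score, as percent of positive control, at or above 50; inconclusive = mean below 50 but at least one replicate at or above 50; inactive = mean and every replicate below 50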
PPC-1+TRAIL kill = compounds killing PPC-1 cancer cells with TRAIL present (potentiator screen, no TRAIL-free arm); 220,000 tested, 0.41% active; AID 1443; cell killing (% activity), % at 4 µM or 5 µM; PPC-1 cells + TRAIL, ATPLite viability luminescence;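 active = cell killing above 50% in the first pass at 4 µM, then a duplicate retest at 5 µM averaging 50% or more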;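 note: plate controls were cells with TRAIL plus DMSO for no effect and medium-only wells lacking cells for full effect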
STAT3 blocker = inhibitors of IL-6 induced STAT3 signaling; 190,000 tested, 0.89% active; U3A cells, IL-6 STAT3-luciferase reporter, luminescence; host cell line lacks STAT1; AID 862; inhibition, % at 5.5 µM;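 active = inhibition above the mean inhibition across all screened compounds plus 3 SD, cut at about 44% in these data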;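 note: 0% = DMSO only wells and 100% = 100 µM nifuroxazide control wells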
Lipid drop inh = hepatic lipid droplet formation inhibition, confirmed | shares compounds with Hep lipid drop | AML12 mouse hepatocytes, BODIPY lipid droplet imaging; droplets induced with 100 µM oleic acid | inhibition, % at 5.2 µM | 870 tested, 65% active | AID 463183;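 active = inhibition of lipid droplet metric at least 50%, with more than 300 cells in each of four replicates; inconclusive = wells under 300 cells, flagged as toxic or low count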;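 note: plate controls were DMSO with oleic acid for no effect and 5 µM Triacsin-C for full effect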
AML12 cytotox = AML12 hepatocyte cytotoxicity (counter-screen). shares compounds with Hep lipid drop. AML12 mouse hepatocytes, DAPI nuclear morphology cytotoxicity imaging; hits give high values; cells fed 100 µM oleate overnight. z-score at 5 µM. 870 tested, 3% active; in the data active = z-score above about 6.3;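 note: compound exposure lasted overnight at 37 °C before fixation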
AML12 tox conf = AML12 hepatocyte cytotoxicity, confirmed. shares compounds with Hep lipid drop. AML12 mouse hepatocyte viability, ATP luminescence; cells loaded with 100 µM oleic acid. cytotoxicity, % at 50 µM. 530 tested, under 10 active;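 active = cytotoxicity above 50% in each of four replicates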;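 note: compound exposure lasted overnight at 37 °C before the ATP read; 0% = DMSO-treated cells and 100% = wells with no cells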
* hit, by the source's call; ? = inconclusive; / = not tested or not shown; ! = repeats disagree.

SMILES	H9c2 TAG inh	Hep lipid drop	STAT1 blocker	Platelet DG rel	PPC-1+TRAIL kill	STAT3 blocker	Lipid drop inh	AML12 cytotox	AML12 tox conf
Cc1cscc(C)c1=S	-2	/	/	/	/	/	/	/	/
COc1ccc(CCNC(=O)C(NC(=O)OCc2ccccc2)C(C)C)cc1OC (stereo unspecified)	-2	/	/	10	12	/	/	/	/
COc1ccc(-c2c(-c3ccsc3)oc3ccc(N4CCOCC4)cc23)cn1	1	/	/	0	/	/	/	/	/
CC(=O)Nc1ccc(CN(C)c2c(C)nc3ccc(C(=O)NC4CCN(Cc5ccccc5)CC4)cn23)cc1	7	/	/	/	/	/	/	/	/
COc1ccc(NC(=O)COC(=O)c2ccc(S(=O)(=O)N3CCCCC3)cc2)c(OC)c1	-9	/	/	/	/	/	/	/	/
Cc1cc(N(CCO)CCO)ccc1N=Nc1cc(F)ccc1F	73*	115*	-37	-3	22	-18	112*	0.88	20
Cc1cc(C(=O)NC2CCCc3c2cnn3-c2ccc(C)c(C)c2)nc(C)n1 (stereo unspecified)	18	58*	/	10	/	/	62	-1.1	0
CC1=C/C(=N\Nc2ccccc2[N+](=O)[O-])CC(C)(C)C1	/	77*	-1	-1	-9	-8	115*	-0.27	/
Cc1cc(C)cc(-n2ncc3c2CCCC3NC(=O)c2ccccc2)c1 (stereo unspecified)	12	/	/	/	/	/	/	/	/
CCOc1ccc(CN(C)C(=O)NNC(=O)c2ccc(C)cc2)cc1OC	/	88*	/	16	/	/	80*	-1.5	8
Cc1sc(NC(=O)Cc2ccc3c(c2)OCO3)nc1-c1ccc2c(c1)CCN2C(=O)c1ccccc1F	/	51*	-5	-3	10	12	83*	0.17	3
CC1=C(C(=O)NC2CCCc3c2cnn3-c2cccc(C)c2C)OCCO1 (stereo unspecified)	-3	63*	/	-3	/	/	105*	-0.5	16
COc1cc2c3nnc(-c4ccc(F)cc4)c-3cn(Cc3cccc(C)c3)c2cc1OC	-160	54*	-6	9	16	4	40	4.4	/
CCc1ccccc1NC(=O)C1=CC(c2cccs2)=NS(=O)(=O)N1C	39	72*	/	7	/	/	105*	-0.14	18
CCOc1ccc(CCNC(=O)Nc2cccc(OC)c2)cc1OCC	/	125*	/	-3	/	/	110*	-0.61	9
O=C(Nc1nccs1)c1ccc(-c2ccc(F)cc2)o1	13	2	-33	0	49	19	/	/	/
CCc1ccccc1NC(=O)COc1ccc(C(=S)N2CCCC2)cc1	5	55*	3	1	19	9	38	0.095	/
CC(C)CCOc1ccc(C(=O)NNC(=O)CNC(=O)c2ccccc2F)cc1	4	/	/	/	/	/	/	/	/
COc1ccc(/C=C(/NC(=O)c2cccs2)C(=O)Nc2ccc(C)cc2)cc1OC	/	61*	-1	12	-14	5	100*	0.21	9
CCOc1ccc(CN(C)C(=O)CNC(=O)c2ccc(Br)o2)cc1OC	/	80*	/	-2	/	/	85*	0.71	13
CCOc1cc(N2CCOCC2)c(OCC)cc1NC(=O)COC(=O)c1cccc2ccccc12	34	55*	2	-6	24	20	101*	1.4	/
O=C(Oc1ccccc1N1C(=O)C2CC=CCC2C1=O)c1ccc(Br)cc1 (stereo unspecified)	/	-5	10	-11	7	-7	/	/	/
Cc1cc(C(=O)OC(C)C(=O)Nc2nc(-c3ccccc3)cs2)c(C)o1 (stereo unspecified)	/	87*	-2	23	0	-3	111*	-0.8	4
COc1ccc(CCNc2cc(N3CCN(C(=O)c4ccc(C)cc4)CC3)ccc2[N+](=O)[O-])cc1OC	/	13	8	-6	40	8	/	/	/
